According to ChEMBL document CHEMBL4002578, “α-Glucosidase Inhibitors from the Marine-Derived Fungus Aspergillus flavipes HN4-13” (J Nat Prod, 2016):
Where a name gives a salt, the structure may show the parent alone.

Experiments:
[1] = Non-competitive inhibition of human alpha-glucosidase expressed in Saccharomyces cerevisiae using varying levels of p-nitophenyl-alpha-glucopyranoside as substrate pretreated with substrate for 15 mins followed by enzyme addition measured after 15 mins by Lineweaver-burk plot analysis
[2] = Selectivity index, ratio of CC50 for human Caco2 cells to IC50 for human alpha-glucosidase expressed in Saccharomyces cerevisiae
Outline: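 SI was calculated as Caco-2 CC50 (MTT) divided by the α-glucosidase IC50 from the pNPG assay.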

Jurkat = assay: Cytotoxicity against human Jurkat cells assessed as growth inhibition at 10 uM measured after 72 hrs by CCK-8 assay relative to control; format: functional; conditions: read-out: GI
HepG2 = assay: Cytotoxicity against human HepG2 cells assessed as growth inhibition at 10 uM measured after 72 hrs by CCK-8 assay relative to control; format: functional; conditions: HepG2, 72 h, read-out: GI
[3] = Cytotoxicity against human Caco2 cells measured after 72 hrs by MTT assay; format: cell-based; conditions: Caco-2 cells
Outline: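 Caco-2 viability was measured by MTT, and the median cytotoxic concentration (CC50) was derived.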

[4] = Inhibition of human alpha-glucosidase expressed in Saccharomyces cerevisiae using p-nitophenyl-alpha-glucopyranoside as substrate pretreated with substrate for 15 mins followed by enzyme addition measured after 15 mins
Outline: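 Enzyme from a recombinant gene expressed in Saccharomyces cerevisiae, diluted to 0.2 U/mL in 0.01 M PBS. Compound, at three concentrations in sodium phosphate buffer pH 6.8, was mixed with 2.5 mM pNPG stock and held 15 min at 37 °C. Enzyme was then added for a further 15 min at 37 °C, and absorbance was read at 405 nm. The no-enzyme blank was subtracted, and IC50 was taken as the concentration giving 50% inhibition.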

A549 = assay: Cytotoxicity against human A549 cells assessed as growth inhibition at 10 uM measured after 72 hrs by CCK-8 assay relative to control; format: functional; conditions: A549, 72 h, read-out: GI
MCF7 = assay: Cytotoxicity against human MCF7 cells assessed as growth inhibition at 10 uM measured after 72 hrs by CCK-8 assay relative to control; format: functional; conditions: MCF7, 72 h, read-out: GI
[5] = Competitive inhibition of human alpha-glucosidase expressed in Saccharomyces cerevisiae using varying levels of p-nitophenyl-alpha-glucopyranoside as substrate pretreated with substrate for 15 mins followed by enzyme addition measured after 15 mins by Lineweaver-burk plot analysis
K562 = assay: Cytotoxicity against human K562 cells assessed as growth inhibition at 10 uM measured after 72 hrs by CCK-8 assay relative to control; format: functional; conditions: K562, 72 h, read-out: GI

Row | Compound | Ki [1] | IC50 [4] | Ki [5] | Ratio CC50/IC50 [2] | inhibition of growth at 10 µM (Jurkat) | inhibition of growth at 10 µM (HepG2) | CC50 at 72 h [3] | inhibition of growth at 10 µM (A549) | inhibition of growth at 10 µM (MCF7) | inhibition of growth at 10 µM (K562)
1 | COc1cc(/C=C2\OC(=O)C(c3ccc(O)cc3)=C2O)ccc1O |  | 120 to 1300 µM |  |  | < 34% | < 34% |  | < 34% | < 34% | < 34%
2 | COC(=O)c1cc(O)cc(OC)c1Oc1cc(C)c(Cl)c(O)c1C(=O)O |  | 120 to 1300 µM |  |  | < 34% | < 34% |  | < 34% | < 34% | < 34%
3 | COC(=O)c1cc(O)cc(OC)c1C(=O)c1c(O)cc(C)c(Cl)c1O |  | 120 to 1300 µM |  |  | < 34% | < 34% |  | < 34% | < 34% | < 34%
4 | CC1(C)CCc2cc(CC3=C(c4ccc(O)cc4)[C@@](O)(C(=O)O)OC3=O)ccc2O1 | 4.7 µM | 95 µM | 9.2 µM | >8.5 | < 34% | < 34% | > 800 µM | < 34% | < 34% | < 34%
5 | C[C@H]1O[C@H](O[C@H]2[C@H](O)[C@@H](O)[C@@H](O[C@H]3[C@H](O)[C@@H](O)C(O)O[C@@H]3CO)O[C@@H]2CO)[C@H](O)[C@@H](O)[C@@H]1N[C@H]1C=C(CO)[C@@H](O)[C@H](O)[C@H]1O (some centres not stated) [ACARBOSE] |  | 101 µM |  |  |  |  |  |  |  | 
6 | COC(=O)c1cc(O)cc(OC)c1Oc1cc(C)cc(O)c1C(=O)O [ASTERRIC ACID] |  |  |  |  | < 34% | < 34% |  | < 34% | < 34% | < 34%
7 | COC(=O)c1cc(O)cc(OC)c1C(=O)c1c(O)c(Cl)c(C)c(Cl)c1O [DIHYDROGEODIN] |  | 120 to 1300 µM |  |  | < 34% | < 34% |  | < 34% | < 34% | < 34%
8 | COc1cccc2c1C(=O)c1c(O)c3c(c(O)c1C2=O)C[C@@](O)(C(=O)CO)C[C@@H]3O[C@H]1C[C@H](N)[C@H](O)[C@H](C)O1 [DOXORUBICIN HYDROCHLORIDE] |  |  |  |  | < 34% | < 34% |  | < 34% | < 34% | < 34%
9 | Cc1cc(O)c2c(c1)C(=O)c1cc(O)cc(O)c1C2=O [EMODIN] | 0.79 µM | 19 µM |  | >43 | < 34% | < 34% | > 800 µM | < 34% | < 34% | < 34%
10 | COC(=O)c1cc(O)cc(OC)c1Oc1c(Cl)c(C)c(Cl)c(O)c1C(=O)OC [METYL DICHLOROASTERRATE] | 2.8 µM | 90 µM |  | >8.9 | < 34% | < 34% | > 800 µM | < 34% | < 34% | < 34%

Further lines, with some results ahead:

Row | Ki [1] | IC50 [4] | Ki [5] | Compound | Ratio CC50/IC50 [2] | inhibition of growth at 10 µM (Jurkat) | inhibition of growth at 10 µM (HepG2) | CC50 at 72 h [3] | inhibition of growth at 10 µM (A549) | inhibition of growth at 10 µM (MCF7) | inhibition of growth at 10 µM (K562)
11 | 7.2 µM | 33 µM | 2.5 µM | Cc1c(O)c(O)c(O)c(C=O)c1-c1cc2c(C=O)c(C)c(O)c(O)c2o1 | >24 | < 34% | < 34% | > 800 µM | < 34% | < 34% | < 34%
12 | 0.6 µM | 9.9 µM | 1.4 µM | COc1cc(O)cc(C(=O)O)c1Oc1cc(C)cc(O)c1C(=O)O | >81 | < 34% | < 34% | > 800 µM | < 34% | < 34% | < 34%
13 | 2.1 µM | 37 µM |  | COC(=O)[C@]1(Cc2ccc3c(c2)CCC(C)(C)O3)OC(=O)C(O)=C1c1ccc(O)cc1 | >22 | < 34% | < 34% | > 800 µM | < 34% | < 34% | < 34%
14 | 14 µM | 57 µM | 3.4 µM | COC(=O)[C@@]1(O)OC(=O)C(Cc2ccc3c(c2)CCC(C)(C)O3)=C1c1ccc(O)cc1 | 4.8 | < 34% | < 34% | 278 µM | < 34% | < 34% | < 34%
15 | 0.43 µM | 34 µM |  | CC1(C)CCc2cc(CC3OC(=O)C(O)=C3c3ccc(O)cc3)ccc2O1 (configuration not stated) | >24 | < 34% | < 34% | > 800 µM | < 34% | < 34% | < 34%
16 | 19 µM | 44 µM | 2.5 µM | CCOC(=O)[C@@]1(O)OC(=O)C(Cc2ccc3c(c2)CCC(C)(C)O3)=C1c1ccc(O)cc1 | 12 | < 34% | < 34% | 519 µM | < 34% | < 34% | < 34%
17 |  | 79 µM |  | OC[C@H]1NC[C@H](O)[C@@H](O)[C@@H]1O [DUVOGLUSTAT] |  |  |  |  |  |  | 
18 | 5.5 µM | 55 µM | 6.3 µM | COC(=O)c1cc(O)cc(OC)c1Oc1c(Cl)c(C)c(Cl)c(O)c1C(=O)O [GEODIN HYDRATE] | >15 | < 34% | < 34% | > 800 µM | < 34% | < 34% | < 34%
